Compound activity from PubChem BioAssay.
Most compounds without a hit are left out; they make up all but 1.5% or so of the library.
C8 TRAIL sens: viability loss with TRAIL in NB7+C8 cells, primary screen, TRAIL sensitizer project, cell-based, ATPlite luminescence; inhibition (viability loss, TRAIL sensitization), % at 10 µM; 360,000 compounds, 1% hits; AID 624354, 2012;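 active means compounds causing at least 50% loss of cell viability in the single-dose screen, relative to plate controls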
PPC-1+TRAIL kill: compounds killing PPC-1 cancer cells with TRAIL present, primary screen, TRAIL potentiator project, ATPLite luminescence, uHTS; PPC-1 cells + TRAIL, ATPLite viability luminescence; cell killing (% activity), % at 4 µM or 5 µM; 220,000 compounds, 0.41% hits;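 active means cell killing above 50% in the first pass at 4 µM, then a duplicate retest at 5 µM averaging 50% or more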;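 further: plate controls were cells with TRAIL plus DMSO for no effect and medium-only wells lacking cells for full effect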
FLuc stim CS: FLuc activators, initial screening, artefact control for FLuc-dependent activation tests, biochemical, ATPlite luminescence | Luciferin 4-monooxygenase (Photinus pyralis), P08659 | ATPlite luciferase biochemical, 10 min; 0 = ATP-free wells, 1 = DMSO control | activation factor at 10 µM | 200,000 tested, under 10 active;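 active means luciferase activation factor, scaled between plate controls, of at least 2 with compound at 10 µM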
Target sequence (P08659 whole entry, looked up): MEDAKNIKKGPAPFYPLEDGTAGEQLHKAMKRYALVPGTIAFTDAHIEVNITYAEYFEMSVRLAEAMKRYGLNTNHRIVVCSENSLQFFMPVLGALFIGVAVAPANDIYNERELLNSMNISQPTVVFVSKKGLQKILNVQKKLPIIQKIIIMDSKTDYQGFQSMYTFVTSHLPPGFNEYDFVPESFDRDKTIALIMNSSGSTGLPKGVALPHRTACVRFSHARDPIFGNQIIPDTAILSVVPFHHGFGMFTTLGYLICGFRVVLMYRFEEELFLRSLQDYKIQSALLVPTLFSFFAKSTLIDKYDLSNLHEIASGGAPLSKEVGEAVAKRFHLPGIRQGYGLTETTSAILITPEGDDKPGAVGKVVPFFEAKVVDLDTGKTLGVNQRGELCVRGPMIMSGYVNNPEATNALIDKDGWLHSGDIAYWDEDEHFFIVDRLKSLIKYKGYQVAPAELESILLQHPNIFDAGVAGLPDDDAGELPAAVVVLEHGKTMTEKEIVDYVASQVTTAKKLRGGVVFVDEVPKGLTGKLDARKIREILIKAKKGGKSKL
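Assay system: Luciferase/luciferin detection reagent, cell-free biochemical luciferase assay / Also added: ATP substrate / Schedule: 10 min at ambient temperature / Measured by: luminescence measurement of luciferase light output / Benchmarks: low control with PBS replacing ATP, high control enzyme plus ATP without compound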
FLuc inh counter: firefly luciferase enzyme inhibitors, primary screen, artefact control for luciferase-based inhibitor screens, biochemical, luminescence, ATPLite. inhibition, % at 10 µM. 10 min. 200,000 compounds, 1.5% hits;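 active means inhibition above about 50% when tested at 10 µM, limit read from the data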
Starred values were filed as active, the others as inactive; nt = not tested or not shown.

SMILES	C8 TRAIL sens	PPC-1+TRAIL kill	FLuc stim CS	FLuc inh counter
CC(=O)c1cccc(NC(=O)Cn2cc3c(n2)CCCC3)c1	-3	27	1	-3
COc1ccc(-c2cc(C(=O)N3CCN(c4ncccn4)CC3)c3ccccc3n2)cc1OC	-4	nt	nt	nt
O=C(Nc1ccc(Cl)c([N+](=O)[O-])c1)c1ccc(NCCCN2CCOCC2)c([N+](=O)[O-])c1	56*	12	1.1	-11
CCOc1ccc(/C=C/C(=O)c2c(O)c3ccccc3oc2=O)cc1	22	16	0.3	67*
O=C(CCl)Nc1ncc(S(=O)(=O)c2ccc([N+](=O)[O-])cc2)s1	51*	nt	nt	nt
Cc1ccccc1-n1nnnc1Sc1nnnn1-c1ccccc1	55*	9	1.1	-6
O=C(Nc1nnc([C@@H]2C[C@H](O)[C@@H](CO)O2)s1)c1cccc(Cl)c1	19	nt	nt	nt
N#Cc1ccccc1NC(=O)COC(=O)/C=C/c1cn(-c2ccccc2)nc1-c1ccc(Cl)cc1	61*	16	1	-4
NC(=O)NN=C1CCC(OCc2ccccc2)CC1CC(=O)O (stereo unspecified)	-2	nt	nt	nt
COc1ccc(S(=O)(=O)N(C)C[C@H]2Oc3ccc(NC(=O)NC4CCCCC4)cc3C(=O)N([C@H](C)CO)C[C@@H]2C)cc1	-7	nt	nt	nt
COc1ccc([C@H]2CN(c3ccc(OC)cc3)C(=O)[C@@H]2CC(=O)Nc2ccc(Br)cc2)cc1	4	nt	nt	nt
CCOC(=O)/C(C#N)=C/c1cc(C)n(-c2ccccc2)c1C	50*	42	0.2	76*
N#C/C(=C/c1ccc2c(c1)OCO2)C(=O)Nc1ccc(O)cc1	22	0	0.4	60*
Cc1ccccc1C(=O)O/N=C(\N)c1ccncc1	52*	13	0.3	69*
O=C(Cn1ncc(Cl)c(Cl)c1=O)N1CCN(Cc2ccccc2)CC1	-9	19	1	-4
O=C(CSCc1ccccc1)N=Nc1c(O)[nH]c2ccccc12	4	1	1	-2
O=C(c1cc(-c2cccnc2)nc2ccccc12)N1CCN(S(=O)(=O)c2ccc(Cl)s2)CC1	12	nt	nt	nt
Cc1cc(NC(=O)c2cc(-c3ccccc3)on2)no1	0	14	1	-4
CC(C)(C)n1cnc2cc(NC(=O)c3cccs3)ccc21	50	6	0.3	71*
O=C(COC(=O)Cc1ccccc1F)NC(=O)NC1CCCC1	-8	nt	nt	nt
CCOc1ncccc1C(=O)OCC(=O)Nc1ccc(-c2nc3ccc(C)cc3s2)cc1	75*	38	0.8	21
O=C(Nc1ccccn1)c1onc2c1CCCC2	77*	67*	0.1	87*
COc1ccc(N2CC(C(=O)NNC(=O)c3ccc(Br)cc3)CC2=O)c(OC)c1 (stereo unspecified)	-1	nt	nt	nt
COC(=O)c1c(C)[nH]c(C(=O)/C=C/c2ccccc2)c1C	29	36	0.4	58*
O=[N+]([O-])c1c(Nc2ccccn2)cc(Cl)c2nonc12	85*	18	nt	nt
SMILES	C8 TRAIL sens	PPC-1+TRAIL kill	FLuc stim CS	FLuc inh counter
Cc1ccn2c(=O)c(NC(=O)c3cccs3)c(C)nc2c1	-1	nt	nt	nt
C#CCN(C[C@@H]1[C@@H](OC(=O)NCC2CCCCC2)[C@@H](OC(=O)NCC2CCCCC2)Cn2c(=O)ccc(=O)n21)S(=O)(=O)c1ccc(C)cc1	93*	nt	nt	nt
Cc1c(C(=O)Nc2cccnc2)oc2ccc(Br)cc12	50*	nt	nt	nt
COc1ccc(NC(=O)c2cc(-c3ccccc3OC)on2)cc1	45	24	0.9	5
O=C(Nc1nnc([C@H]2C[C@H](O)[C@@H](CO)O2)s1)c1ccc(Oc2ccccc2)cc1	-4	nt	nt	nt
CCOc1ccc(CNC(=O)c2cccc(NC(=O)C3=C(C)OCCS3)c2)cc1	-14	nt	nt	nt
C=CCNC(=O)/C(C#N)=C/c1c(N2CCN(c3ccc(OC)cc3)CC2)nc2c(C)cccn2c1=O	-12	nt	nt	nt
CNC(=S)N/N=C/C1=CCC2CC1C2(C)C (stereo unspecified)	6	25	0.4	62*
COc1cccc(OCc2nc3ccccc3[nH]2)c1	32	27	0.5	52*
COc1ccc(-c2nc3ccccc3o2)cc1OC	8	nt	nt	nt
COc1cc(OC)c(OC)cc1CCC(C)NC(=O)Cc1ccccc1 (stereo unspecified)	-2	nt	nt	nt
CCOC(=O)N1CCC(N2C(=O)c3ccccc3C2Nc2cc(OC)c(OC)c(OC)c2)CC1 (stereo unspecified)	-34	4	1.1	-8
Cc1ccc2nc(-c3ccc(SCC(=O)Nc4nnc(C)s4)nc3)[nH]c2c1	54*	21	0.4	56*
O=[N+]([O-])c1cc(/C=N/Nc2nc3ccccc3[nH]2)c(O)cc1O	nt	53*	0.8	20
Cc1cc(C(=O)COC(=O)C2=NNC(=O)CC2)c(C)n1-c1ccccc1	-2	45	0.4	64*
O=C(/C=C/c1cccnc1)/C=C/c1cccnc1	51*	29	nt	nt
Cc1ccc(N2Cc3ccccc3C2=S)cc1	35	39	0.2	76*
CC1=NN(c2ccc([N+](=O)[O-])cc2)C(=O)/C1=C\N(C)C	5	26	0.5	52*
CCc1cc2c(COC(=O)CCNS(=O)(=O)c3cccc(C(F)(F)F)c3)cc(=O)oc2cc1O	54*	nt	nt	nt
Cc1ccc2nc(/C(C#N)=C\c3ccc([N+](=O)[O-])o3)[nH]c2c1	81*	32	1	-2
O=C(COc1ccccc1Cl)Nc1ccc(N2CCCC2)cc1	0	nt	nt	nt
COc1ccc(N2C(N)=NC(N)=NC23CCCC3)cc1	14	-11	1.1	-6
CCCN1C(=O)/C(=C/c2ccccc2OCc2ccc(C(=O)O)cc2)NC1=S	1	15	0.3	72*
COCCNC(=O)C1(C)CCCN(Cc2ccc(Cl)nc2)C1 (stereo unspecified)	-12	nt	nt	nt
O=C(N/N=C/c1ccc2c(c1)OCO2)c1ccc2c(c1)OCCO2	34	26	0.2	80*
SMILES	C8 TRAIL sens	PPC-1+TRAIL kill	FLuc stim CS	FLuc inh counter
Cc1ccc(NC(=S)c2nc3ccccc3[nH]2)c(C)c1	73*	38	0.2	85*
O=c1c2ccccc2nc2ccc(NCc3cccs3)nn12	13	nt	0.4	59*
COc1ccc(C(=O)COC(=O)c2nc3nccc(C)n3n2)cc1F	-7	nt	nt	nt
Fc1ccc(C2=Nc3cccc4cccc(c34)N2)cc1	-2	-7	0.9	6
O=C(O)c1ccccc1-c1cn2cc(Cl)ccc2n1	22	27	0.4	62*
CCOc1ccc(N/C=C/C(=O)c2ccccc2)c([N+](=O)[O-])c1	91*	73*	0.1	94*
CN(CC(=O)Nc1ccc(F)cc1)C(=O)COC(=O)c1ccc(-c2ccccc2)cc1	13	nt	nt	nt
O=C(O)c1cccc(Br)c1	-2	nt	nt	nt
O=C(NCCc1ccccc1)c1ccc2c(c1)OCCCO2	92*	nt	nt	nt
Cc1cccc(C2=N/C(=C\c3cccs3)C(=O)O2)c1	-3	18	0.3	65*
CC(C)NC(=O)C1(C)CCN1C(=O)C1(c2ccccc2)CCCC1 (stereo unspecified)	2	nt	nt	nt
N/C(=N\OC(=O)c1ccccc1)c1cccnc1	2	5	0.1	92*
Cc1ccsc1/C=C1/C(=O)NN(c2ccccc2)C1=O	7	-10	0.4	59*
